The text below walks through data of publication PMC6225502 (Journal of Clinical Oncology, 2018).

The format of data set [1] is in vivo, human. In outline:
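Adults with advanced solid tumors took oral epacadostat 25, 50 or 100 mg twice daily with IV pembrolizumab 2 mg/kg every 3 weeks, or 300 mg twice daily with 200 mg every 3 weeks, in 3 + 3 + 3 escalation. Expansion cohorts of up to nine received 50, 100 or 300 mg with 200 mg. DLTs were protocol-specified AEs within the first 6 weeks. RP2D was set by expansion tolerability.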

Data set [2] relates to IDO1. As to the kind of experiment: Pharmacokinetic-based projected IDO1 inhibition. More on the design: species or system human.
Data set [3] in a line: Plasma pharmacokinetics of epacadostat. Format: in vivo, human.
Data set [4] has as its system IDO1. As to conditions: doses ≥ 100 mg twice per day; ref [1][6]; cited from earlier work.
The conditions of data set [5]: patients with advanced cancers; cited from earlier work.
The nature of data set [6]: Safety and tolerability: treatment-related adverse events. The data set is classed as in vivo, human. In outline:
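Patients receiving ≥1 dose of oral epacadostat twice daily plus IV pembrolizumab every 3 weeks were assessed on day 1 of every cycle, at end of treatment and during follow-up. Liver function tests were run weekly for the first 6 weeks. AEs were graded per CTCAE v4.0 and summarized descriptively.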

For data set [7] the following is noted: pembrolizumab monotherapy reference data set; cited from earlier work.
Setting [8] is: epacadostat 100 mg twice per day + pembrolizumab.
Where [9] appears, read: epacadostat 300 mg twice per day + pembrolizumab.

For the compound `NS(=O)(=O)NCCNc1nonc1C(=NO)Nc1ccc(F)c(Br)c1` [Epacadostat], in data set [1] (epacadostat 100 mg twice per day + pembrolizumab (15 patients)), the DLTs observed entry is “grade 3 AST increased/grade 2 ALT increased and grade 2 nervous system disorder occurred in one patient each”. Further, in data set [1] (plus pembrolizumab 200 mg every 3 weeks), the “Recommended phase II dose (RP2D) of epacadostat” value worked out at 100 mg twice per day. Further, the “Average concentrations at steady state relative to the IC50 associated with optimal target inhibition” value with IDO1 [2] (all patients who received epacadostat ≥ 100 mg twice per day) is “exceeded the IC50”. Moreover, the “Patients who achieved a minimum IDO1 inhibition of ≥ 50%” value in the data set on IDO1 [2] (epacadostat 100 mg twice per day) is on record as “the majority of patients”. Besides, in the data set on IDO1 [2] (epacadostat 100 mg twice per day or 300 mg twice per day), the “Patients projected to have achieved ≥ 50% time-averaged IDO1 inhibition” value is recorded as “all patients”. The “Patients projected to have achieved ≥ 50% time-averaged IDO1 inhibition” value in the data set on IDO1 [2] (steady state, all epacadostat doses) is reported as more than 90%. The “Dose dependence of plasma exposures (AUC and Cmax)” value in data set [3] (25 to 300 mg twice per day + pembrolizumab) is given as “increased in an approximately dose-proportional manner”. Besides, the “Time of maximum observed plasma concentration” value in data set [3] (across doses) is “approximately 2 hours”. Besides, the “Inhibition of IDO1 activity and kynurenine levels” value in the data set with IDO1 [4] was “provide optimal inhibition of IDO1 activity and normalization of kynurenine levels”. The “Tolerability of single-agent epacadostat” value in data set [5] is reported as “well tolerated”. Further, in data set [6] (setting [8]), the “Rate of AEs of special interest” value turned out to be 6%, the “Rate of grade 3/4 TRAEs” value is given as 28%, the “Rate of treatment-related dose interruptions” value is recorded as 22% and the “Rate of treatment-related dose reductions” value stood at 11%. Moreover, in data set [6] (setting [9]), the “Rate of AEs of special interest” value came to 30%, the “Rate of grade 3/4 TRAEs” value was found to be 35%, the “Rate of treatment-related dose interruptions” value amounted to 45% and the “Rate of treatment-related dose reductions” value stood at 35%.
As for pembrolizumab, in data set [7], the “Treatment-emergent antipembrolizumab antibody rate” value is 2.1%.
